# Source: PubChem BioAssay
# Calb FLC – C. albicans growth modulation with fluconazole | C. albicans CaCi-2 (fluconazole-resistant clinical isolate) + fluconazole, Alamar Blue growth, 48 h | growth inhibition, % (test concentration not listed) | 0.57% of 300,000 active | AID 1979;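 active = growth inhibition above about 58% in most replicates, limit read from the data, passing the limit was not always enough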;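 note: all wells also contain fluconazole at 8 µg/ml as a sub-toxic cotreatment; 0% = median of DMSO wells and 100% = median of geldanamycin control wells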
# GAA850 FXN act – increases GAA850 frataxin promoter reporter activity | HEK293 lucGAA850 FXN promoter luciferase reporter, 24 h; percent of 10 µM SAHA response | activation, % at 6 µM | 0.56% of 360,000 active | AID 540364;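 active = activation above the average of all compounds screened plus 3 SD, cutoff fixed separately per campaign, cut at about 7.5% in these data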;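 note: 0% = DMSO wells and 100% = 10 µM SAHA wells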
# proCasp3 act – procaspase-3 (human) activation. P42574. recombinant procaspase-3 D3A, Ac-DEVD-pNA absorbance 405 nm. activation, % at 8.5 µM. 0.11% of 330,000 active;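 active = activation above the mean of all tested compounds plus 3 SD, cut at about 21% in these data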;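 note: 0% = DMSO alone and 100% = DMSO wells spiked with extra 5 µM PC-3 D3A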
# Target sequence (P42574 whole entry D9A/D28A/D175A): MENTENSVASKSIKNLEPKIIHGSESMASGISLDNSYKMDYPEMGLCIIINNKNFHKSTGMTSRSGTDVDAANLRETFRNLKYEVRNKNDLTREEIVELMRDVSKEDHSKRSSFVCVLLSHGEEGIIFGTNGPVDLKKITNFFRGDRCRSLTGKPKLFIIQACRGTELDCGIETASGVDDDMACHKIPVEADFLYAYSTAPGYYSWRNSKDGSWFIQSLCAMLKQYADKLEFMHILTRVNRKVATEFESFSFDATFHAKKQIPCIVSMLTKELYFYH
#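 material = Procaspase-3 D3A mutant | probe or stimulus = Ac-DEVD-pNA | compound = single dose, 8.5 µM nominal compound, 0.8% DMSO | timing = 1 h preincubation, 2 h reaction | measured by = 405 nm absorbance of p-nitroaniline, reads at 0 and 120 min | benchmarks = DMSO-only low control, 5 µM PC-3 D3A high control | repeats = singlicate, each compound tested once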
# Neddyl block – inhibitors of human cullin neddylation; 0.58% of 360,000 active; TR-FRET cullin neddylation, biochemical; P61081+Q13564; inhibition, % at 25 µM; in the data active = inhibition above about 36%
# HIF act – HIF pathway transcriptional activation; activation, % at 7.5 µM (by protocol); 0.32% of 300,000 active; U2OS HRE-luciferase reporter, luminescence; normalized: DMSO 0%, desferrioxamine 100%;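 active = mean activation of at least 10% of the iron chelator positive control signal, with at least half of replicates also reaching 10%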
# proCasp7 act – activates human procaspase-7, counter-screen for procaspase-3 activators | activation, % at 8.5 µM | 0.093% of 330,000 active | recombinant procaspase-7, Ac-DEVD-pNA absorbance 405 nm; D23A/D198A/D206A triple mutant, cannot self-cleave; scale: DMSO 0, 5 µM enzyme 100 | P55210;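 active = percent activation above the screen-wide mean plus 3 SD, cut at about 25% in these data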
# Target sequence (P55210 whole entry D23A/D198A/D206A): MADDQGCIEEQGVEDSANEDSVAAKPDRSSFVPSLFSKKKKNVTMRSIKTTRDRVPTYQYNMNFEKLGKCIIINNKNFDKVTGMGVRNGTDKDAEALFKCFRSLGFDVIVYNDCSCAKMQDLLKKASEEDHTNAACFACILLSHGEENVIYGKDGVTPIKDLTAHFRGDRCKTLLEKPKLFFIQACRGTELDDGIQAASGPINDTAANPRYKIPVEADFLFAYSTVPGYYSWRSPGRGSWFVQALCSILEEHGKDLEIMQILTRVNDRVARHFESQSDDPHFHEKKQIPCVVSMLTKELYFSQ
#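 Replicates: singlicate. Assay system: Procaspase-7 triple mutant (PC-7 D3A). Signal: 405 nm absorbance of p-nitroaniline. Times: 1 h preincubation, 2 h reaction. Buffer or medium: Zinc-free HEPES pH 7.4 with 300 mM NaCl, 0.01% Triton X-100. Also added: DEVD-pNA substrate. Benchmarks: DMSO wells as 0%, DMSO with 5 µM added PC-7 as 100%.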
# Numbers without * were called inactive; ? = inconclusive; . = not tested or not shown. A selection: hits, their analogues and other compounds. The true share with any hit is near 1.9%.
SMILES,Calb FLC,GAA850 FXN act,proCasp3 act,Neddyl block,HIF act,proCasp7 act
Oc1ccc(N=Nc2ccc3c(c2)OCCO3)c2ncccc12,88.9*,-10.7,10.8,-56.6,1.1,15.3
CCOC(=O)c1cc(C#N)c(N2CCN(c3ccc(OC)cc3)CC2)[nH]c1=O,92.5*,0.5,7.5,16.9,-0.1,-8.6
O=C(C#Cc1ccccc1)c1ccc([N+](=O)[O-])cc1,1.2,12.9*,.,-14.6,2.6,.
CCN(CC)S(=O)(=O)c1cc(NC(=O)CCc2c(C)noc2C)ccc1C,.,-1.8,-0.6,4.0,.,2.5
CCOC(=O)c1cc(-c2ccc(Cl)cc2)nc2c1c(C)nn2CCC#N,-6.9,1.7,7.1,26.3,-0.4,2.9
Nc1ncccc1C(=O)OCC(=O)N1CCN(S(=O)(=O)c2ccc(Cl)cc2)CC1,.,-1.7,7.2,61.7*,.,0.0
O=C(O)c1cc(-c2ccc(/C=C3\NC(=O)N(c4ccccc4)C3=O)o2)ccc1Cl,-2.1,0.5,-9.9,42.9*,0.0,1.1
O=S(=O)(NC1CCC(NS(=O)(=O)c2c(F)cccc2F)CC1)c1ccc2c(c1)OCCO2 (stereo not drawn),.,0.4,10.2,3.4,.,-2.0
CCCNC(=O)c1ccc2c(=O)c(O)c(-c3cccc(Br)c3)[nH]c2c1,113.5*,-6.0,8.3,20.4,0.6,3.9
CCCCN(CC)C(=O)c1cc2c(=O)n3cccc(C)c3nc2s1,-4.9,6.0,-5.8,62.0*,0.8,3.5
N#Cc1c(N)n(C2OC(CO)C(O)C2O)c2ncnc(N)c12 (stereo not drawn),.,-13.8,.,17.1,.,.
CC(C(=O)NC1CCCCC1)N1C(=O)C2C3C=CC(C3)C2C1=O (stereo not drawn),4.4,0.0,3.3,-1.1,-0.1,25.6
COc1ccc(-c2coc3c(C(=O)N4CCN(C)CC4)cccc23)c(C)c1,.,-0.3,.,-1.8,.,.
O=c1c2cc(Br)ccc2nc(-c2cccc(C(F)(F)F)c2)n1O,90.3*,-0.2,5.0,-22.7,-0.1,-1.7
COc1cc(/C=C/C(=O)OCC(=O)N2CC(C)OC(C)C2)ccc1OCC#N (stereo not drawn),.,1.6,.,23.3,.,.
CCCC(=O)NC(c1ccccc1)c1ccc2cccnc2c1O (stereo not drawn),86.3*,-7.3,-3.1,-3.0,50.7*,5.3
Cc1ccc(Nc2c(-c3ccccn3)nc3ccc(C)cn23)cc1,?,-1.2,-23.3,29.3,122.3*,-8.7
CN(C)C(=O)CSc1nc2ccccc2n1Cc1ccccc1,1.4,-0.2,-10.6,2.5,366.5*,-3.0
CN1OC[C@@H]2CN(C(=O)CCc3ccccc3)[C@H](c3cccc(Oc4ccccc4)c3)C[C@@H]21,.,-0.8,.,-4.9,.,.
CON/C=C(\C=Nc1ccc(Cl)cc1Cl)c1ncc(C(F)(F)F)cc1Cl,93.8*,-0.7,0.3,12.5,-0.1,6.0
O=C1/C(=C/c2ccc(O)c(O)c2)SC(=S)N1Nc1ccccc1,114.2*,7.8*,.,-32.8,0.5,.
COC(=O)/C(=C\c1ccc([N+](=O)[O-])o1)NC(=O)c1ccccc1,101.8*,1.7,-3.7,-22.4,-20.5,-2.2
[O-][n+]1c2ccccc2cc2ccccc21,-0.7,-2.8,-3.8,45.0*,2.5,-5.2
Cn1nnnc1SCC(=O)Nc1nc2c(F)c(F)c(F)cc2s1,.,0.8,4.9,-69.6,.,-2.5
O=C1OC(/C(=C\Nc2ccc(F)cc2F)[N+](=O)[O-])c2ccccc21 (stereo not drawn),-2.5,3.9,-6.0,-6.6,-0.3,6.2
SMILES,Calb FLC,GAA850 FXN act,proCasp3 act,Neddyl block,HIF act,proCasp7 act
O=C(CCCCCn1c(=S)[nH]c2ccc(N3CCOCC3)cc2c1=O)NCc1cccc(Cl)c1,-1.4,0.7,-2.6,.,-4.3,-0.5
COc1cc(/C=C/C(=O)Nc2nnc(C(C)(C)C)s2)cc(OC)c1OC,-17.0,1.9,-16.8,.,-1.2,-18.1
CC(C)(C)c1ccc(C(=O)NCC(=O)NCC(C)(C)N2CCOCC2)cc1,.,0.6,.,4.1,.,.
O=C1c2cccc3c([N+](=O)[O-])ccc(c23)C(=O)N1c1ccccn1,7.0,-5.0,1.1,30.2,5.3,-7.3
CN(C)C(=O)C#Cc1ccccc1,-2.7,2.0,-6.3,2.6,-0.4,3.8
CN(CC(=O)Nc1ccccc1Cl)C(=O)COC(=O)c1ccc(-c2ccc(O)cc2)cc1,.,0.7,-0.2,31.0*,.,7.4
CN(N=O)c1ccc(CC2CCc3ccccc32)cc1 (stereo not drawn),.,2.8,.,-0.8,.,.
O=C(N/N=C/c1cc(Cl)cc(Cl)c1O)c1ccncc1,2.1,-3.8,-8.8,-6.5,28.6*,4.2
O=C(NCC1CCCO1)c1sc2cc(Cl)ccc2c1Cl (stereo not drawn),-4.5,5.4,2.3,-30.8,9.9*,9.0
CCCCN(C)S(=O)(=O)c1cc2c(cc1Br)CCN2C(=O)C1CC1,.,-3.5,.,-0.8,.,.
CC(C)(C)C(=O)/C(=C\c1ccc([N+](=O)[O-])cc1)n1cncn1,107.5*,.,-6.7,.,-3.4,2.1
CCOc1ccc(N=Nc2ccc(O)c3ncccc23)cc1,83.4*,1.8,.,-34.9,3.1,.
Cc1cccc(C)c1OCC(=O)NC1CC1,13.2,0.1,2.1,-6.1,-0.3,6.5
COc1ccc(C(c2nnnn2C2CCCCC2)N2CCN(C/C=C/c3ccccc3)CC2)cc1 (stereo not drawn),.,.,.,2.4,.,.
Oc1[nH]c2ccccc2c1N=Nc1ccccn1,.,4.9,.,-2.8,.,.
CN(C)c1cc(N/N=C/c2ccc(Cl)cc2)nc(N(C)C)n1,97.7*,1.7,.,5.5,-0.1,.
O=C(C[C@H]1C(=O)N(Cc2ccccc2)C[C@@H]1c1ccc(Br)cc1)Nc1ccc(Br)cc1,.,-0.2,.,-38.1,.,.
COc1ccccc1N1CCN(C(=O)c2cc3c(s2)CCCCC3)CC1,5.5,0.3,4.9,-35.6,0.5,4.6
CCN(CC)S(=O)(=O)c1cccc(C(=O)N/N=C(\C)c2ccc(O)cc2O)c1,-11.8,-6.2,-54.6,.,12.8*,-46.7
CCOc1cc(/C=C2\SC(=S)N(NS(=O)(=O)c3ccccc3)C2=O)ccc1O,88.3*,-1.5,-12.0,-37.9,0.5,-1.8
Cc1nc2ccc(C(=O)N3c4ccccc4CC3C)cc2s1 (stereo not drawn),116.2*,1.5,7.4,9.1,-0.8,9.2
O=C(O)/C=C/C(=O)NCCc1ccccc1,-11.7,0.5,-13.0,0.0,0.0,0.6
CCOC(=O)C(=NO)C1=CSC2=NNC(C)(C)N12,.,6.9,.,-25.4,.,.
O=C1NN(c2ccccc2)C(=O)/C1=C/c1ccc(-c2ccc(Cl)c(C(=O)O)c2)o1,-34.0,0.1,.,3.0,-0.6,.
